The subject of one data set is Plasma. Kind of data set: Drug level in Dahl salt-sensitive rat plasma at 5 mg/kg, sc qd. The following applies: in vivo.
A short description of data set [1]: AUC (0 to 8 hrs) in Dahl salt-sensitive rat at 50 mg/kg, sc. It counts as ADME, organism-based. Further details: time < 8 hr, dose 50 mg/kg, route subcutaneous. The following applies: plasma. In a few lines: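 Dahl salt-sensitive rats given 50 mg/kg sc in 10% 1 N HCl, 90% Captisol in pH buffer (10%). Plasma exposure followed over time to give AUC.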
Data set [2] addresses T1, Serine/threonine-protein kinase D1 (Homo sapiens, UniProt Q15139).
T1 sequence (Q15139 whole entry): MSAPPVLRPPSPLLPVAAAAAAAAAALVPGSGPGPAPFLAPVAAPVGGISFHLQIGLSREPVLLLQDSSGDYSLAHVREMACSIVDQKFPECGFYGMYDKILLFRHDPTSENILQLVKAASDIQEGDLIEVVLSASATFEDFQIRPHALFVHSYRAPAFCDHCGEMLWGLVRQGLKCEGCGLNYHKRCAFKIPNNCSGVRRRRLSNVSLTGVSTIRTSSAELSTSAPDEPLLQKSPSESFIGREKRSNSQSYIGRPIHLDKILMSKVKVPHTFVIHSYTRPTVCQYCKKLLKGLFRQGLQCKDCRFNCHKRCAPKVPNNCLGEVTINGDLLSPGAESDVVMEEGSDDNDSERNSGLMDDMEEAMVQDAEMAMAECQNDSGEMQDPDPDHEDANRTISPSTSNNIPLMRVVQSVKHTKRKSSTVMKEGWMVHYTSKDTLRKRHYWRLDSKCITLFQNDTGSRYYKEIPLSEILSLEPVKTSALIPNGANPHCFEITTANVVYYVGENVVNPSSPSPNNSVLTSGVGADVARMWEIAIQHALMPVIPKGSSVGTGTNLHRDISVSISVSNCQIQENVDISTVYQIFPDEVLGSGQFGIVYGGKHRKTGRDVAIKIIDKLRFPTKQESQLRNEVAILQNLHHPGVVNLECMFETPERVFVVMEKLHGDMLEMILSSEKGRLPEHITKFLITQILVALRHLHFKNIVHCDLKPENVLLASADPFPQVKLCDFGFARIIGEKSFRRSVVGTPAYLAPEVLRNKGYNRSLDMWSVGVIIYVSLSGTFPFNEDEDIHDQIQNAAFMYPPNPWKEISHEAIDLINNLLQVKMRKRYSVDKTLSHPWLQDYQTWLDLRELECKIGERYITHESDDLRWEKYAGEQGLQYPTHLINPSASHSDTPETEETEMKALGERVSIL
Kind of data set: Inhibition of PKD1 by TR-FRET assay. In a few lines:
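Full-length wild-type PKD1 expressed and purified from Sf9 cells, 0.2 μg/mL, in 35 mM Tris-HCl pH 7.5, 5 mM MgCl2, 0.02% Tween-20, 20 μM ATP, 1 mM DTT. Reaction started with 2 μM biotinylated syntide-2 and run 50 min at room temperature. Stopped with EDTA plus europium anti-rabbit IgG, anti-phospho-syntide-2 antibody and streptavidin-APC. LANCE TR-FRET 665/615 ratio read after 1 h. 11-point curves in triplicate gave IC50.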
In general terms: Time-resolved FRET reads energy transfer from a long-lived donor to a nearby acceptor.

In data set [3] the target is T2, Calcium/calmodulin-dependent protein kinase type IV (Homo sapiens) (UniProt Q16566).
T2 sequence (whole entry): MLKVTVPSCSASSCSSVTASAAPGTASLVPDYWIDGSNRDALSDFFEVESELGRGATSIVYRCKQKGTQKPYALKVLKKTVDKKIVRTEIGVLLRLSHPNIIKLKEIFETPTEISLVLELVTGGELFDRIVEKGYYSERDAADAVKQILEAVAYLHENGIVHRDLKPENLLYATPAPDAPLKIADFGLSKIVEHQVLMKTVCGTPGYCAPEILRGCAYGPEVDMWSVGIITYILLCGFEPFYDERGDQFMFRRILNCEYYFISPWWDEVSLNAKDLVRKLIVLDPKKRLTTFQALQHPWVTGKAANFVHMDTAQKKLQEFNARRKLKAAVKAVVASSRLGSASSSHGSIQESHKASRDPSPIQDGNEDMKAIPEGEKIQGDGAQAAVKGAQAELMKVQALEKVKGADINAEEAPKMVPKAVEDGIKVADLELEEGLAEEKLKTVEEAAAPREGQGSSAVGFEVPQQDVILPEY
The data set can be described thus: Inhibition of human CaMK4. The conditions noted are these: concentration not given here. In a few lines: (§1)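 Selectivity screen run externally (Invitrogen SelectScreen). Percent inhibition measured at 1 μM compound, mean of 2 measurements.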

The target of data set [4] is T3, Serine/threonine-protein kinase D2 (Homo sapiens, UniProt Q9BZL6).
T3 sequence (Q9BZL6 whole entry): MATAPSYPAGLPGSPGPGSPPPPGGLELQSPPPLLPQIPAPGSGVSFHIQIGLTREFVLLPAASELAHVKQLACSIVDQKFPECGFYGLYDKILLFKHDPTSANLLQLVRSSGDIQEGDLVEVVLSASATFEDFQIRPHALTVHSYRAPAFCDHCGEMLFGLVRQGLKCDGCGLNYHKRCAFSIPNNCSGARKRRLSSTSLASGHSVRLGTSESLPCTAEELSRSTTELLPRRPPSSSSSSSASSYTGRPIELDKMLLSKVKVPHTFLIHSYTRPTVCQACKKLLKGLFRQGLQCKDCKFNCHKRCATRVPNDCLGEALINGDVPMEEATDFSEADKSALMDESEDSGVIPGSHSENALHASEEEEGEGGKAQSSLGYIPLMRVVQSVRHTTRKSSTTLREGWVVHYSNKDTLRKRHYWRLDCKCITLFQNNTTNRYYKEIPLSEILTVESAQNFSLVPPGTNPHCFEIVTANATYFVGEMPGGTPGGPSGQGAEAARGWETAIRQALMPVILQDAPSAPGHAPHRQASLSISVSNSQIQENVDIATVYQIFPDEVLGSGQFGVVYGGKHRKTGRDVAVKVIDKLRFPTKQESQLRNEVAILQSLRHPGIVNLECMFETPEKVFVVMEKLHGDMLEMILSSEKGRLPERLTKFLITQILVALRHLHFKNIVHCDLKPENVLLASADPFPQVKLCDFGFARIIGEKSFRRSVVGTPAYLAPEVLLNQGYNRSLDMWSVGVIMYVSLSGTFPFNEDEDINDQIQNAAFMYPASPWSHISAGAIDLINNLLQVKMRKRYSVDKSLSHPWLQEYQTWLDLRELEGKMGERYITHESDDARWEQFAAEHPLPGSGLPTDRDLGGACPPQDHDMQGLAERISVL
The data set can be described thus: Inhibition of PKD2 by TR-FRET assay.

A further data set deals with Rattus norvegicus. The data set can be described thus: Antihypertensive activity in thoracic aortic banded Sprague-Dawley rat assessed as inhibition of cardia hypertrophy at 5 mg/kg, sc. It counts as functional, organism-based. The conditions noted are these: Aorta. Further details: dose 5 mg/kg. The procedure, abridged: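 Rats fitted with an aortic occlusion cuff or given sham surgery. Dosed 5 mg/kg/day sc in acidified captisol, or vehicle, for 2 weeks. End-point cardiac performance assessed by ultrasound and hemodynamics by direct catheterization.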

The target of data set [5] is Serine/threonine-protein kinase MARK2 (Homo sapiens) (UniProt Q7KZI7). Kind of data set: Inhibition of human MARK2. The following applies: concentration not given here. In a few lines:
as §1

Data set [6] concerns the target Calcium/calmodulin-dependent protein kinase type 1D (Homo sapiens) (UniProt Q8IU85). Kind of data set: Inhibition of CaMK1delta. The conditions noted are these: concentration not given here. In a few lines: as §1

Structures are written as SMILES. Active and inactive are the calls of the source. No cut-off for these calls is given here.

Chain of Calcium/calmodulin-dependent protein kinase type 1D (Homo sapiens) (Q8IU85 whole entry, looked up): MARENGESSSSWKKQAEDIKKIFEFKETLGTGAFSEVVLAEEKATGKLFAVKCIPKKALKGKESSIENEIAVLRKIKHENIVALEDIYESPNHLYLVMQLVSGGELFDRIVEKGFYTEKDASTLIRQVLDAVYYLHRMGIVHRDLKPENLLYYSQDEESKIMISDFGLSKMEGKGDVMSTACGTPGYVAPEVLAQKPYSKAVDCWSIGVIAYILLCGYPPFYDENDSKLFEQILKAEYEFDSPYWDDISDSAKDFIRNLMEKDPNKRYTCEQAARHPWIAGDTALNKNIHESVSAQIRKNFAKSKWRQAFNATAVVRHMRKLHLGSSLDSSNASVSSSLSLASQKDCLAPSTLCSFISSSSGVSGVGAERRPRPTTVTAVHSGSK
Chain of Serine/threonine-protein kinase MARK2 (Homo sapiens) (Q7KZI7 whole entry): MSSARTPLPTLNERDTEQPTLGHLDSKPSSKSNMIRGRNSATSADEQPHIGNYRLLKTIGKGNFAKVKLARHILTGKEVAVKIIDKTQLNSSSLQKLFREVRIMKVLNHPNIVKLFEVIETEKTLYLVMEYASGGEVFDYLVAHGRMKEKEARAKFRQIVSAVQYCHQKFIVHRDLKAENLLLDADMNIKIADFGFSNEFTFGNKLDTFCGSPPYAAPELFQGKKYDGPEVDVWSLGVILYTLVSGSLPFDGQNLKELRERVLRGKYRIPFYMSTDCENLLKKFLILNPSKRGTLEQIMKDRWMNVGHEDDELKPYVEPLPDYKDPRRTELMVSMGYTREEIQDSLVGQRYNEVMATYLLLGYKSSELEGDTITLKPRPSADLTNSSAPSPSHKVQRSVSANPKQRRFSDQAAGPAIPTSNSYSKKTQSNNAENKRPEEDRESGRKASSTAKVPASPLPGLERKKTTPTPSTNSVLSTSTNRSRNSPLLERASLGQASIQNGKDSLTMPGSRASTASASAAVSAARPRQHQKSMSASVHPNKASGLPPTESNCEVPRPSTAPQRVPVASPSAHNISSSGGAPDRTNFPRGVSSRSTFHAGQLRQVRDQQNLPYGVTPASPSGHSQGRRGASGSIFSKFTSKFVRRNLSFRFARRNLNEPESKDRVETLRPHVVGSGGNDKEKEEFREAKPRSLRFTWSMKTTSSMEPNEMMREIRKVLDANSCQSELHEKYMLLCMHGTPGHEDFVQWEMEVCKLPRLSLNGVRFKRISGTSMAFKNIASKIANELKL

Turning to `NC(=O)c1cc(-c2ccnc(NC3CCCCC3)c2)nc(N2CCNCC2)c1`, the concentration in the data set with Plasma amounted to 230 nM. Further, the AUC(0-t) at 8 h in data set [1] was determined as 25.8 µM·h. Further, the IC50 in data set [2] came out at 1 nM; in data set [4] it was 9 nM. Further, the inhibition amounted to 1% in data set [3], 27% in data set [5] and 6% in data set [6]. Further, the inhibition result with Rattus norvegicus is “inactive”.

In general, AUC(0-t) refers to exposure summed from dosing to a finite time, without extrapolation to infinity. As a reminder, the IC50 is the concentration needed to halve the response being measured. A higher IC50 goes with lower potency. What is called inhibition is the drop in the measured response relative to a control, in per cent.
